CSN deneddyl inh: inhibitors of CSN-mediated cullin deneddylation, primary screen, biochemical, fluorescence polarization, uHTS; COP9 signalosome complex subunit 5 (Homo sapiens), Q92905; Purified CSN, SCF-Nedd8-OG deneddylation; inhibition, % at 12.5 µM; 0.38% of 360,000 active;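 active means pattern-corrected inhibition above about 35%, with an unprinted fluorescence ratio check between 0.5 and 1.5, limit read from the data, passing the limit was not always enough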
Target sequence (Q92905 whole entry, looked up, one chain of several): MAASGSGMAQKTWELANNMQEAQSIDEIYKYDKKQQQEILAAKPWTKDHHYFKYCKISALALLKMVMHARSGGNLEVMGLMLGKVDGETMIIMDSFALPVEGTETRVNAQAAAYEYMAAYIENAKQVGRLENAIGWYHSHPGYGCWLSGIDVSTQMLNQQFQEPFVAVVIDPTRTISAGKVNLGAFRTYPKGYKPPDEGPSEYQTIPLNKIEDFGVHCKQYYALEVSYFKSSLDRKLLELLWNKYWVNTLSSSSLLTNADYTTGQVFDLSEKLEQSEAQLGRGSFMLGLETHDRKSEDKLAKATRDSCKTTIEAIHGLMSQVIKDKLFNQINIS
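Schedule: reaction 90 min, room temperature / Assay system: HEK293T-derived human Csn5 enzyme / Input: Csn5 at 0.24 nM final / Measure: inhibition of Csn5 cleavage, % / Control set: substrate-only high control, full reaction low control / Technique: fluorescence polarization of the substrate / Buffer or medium: Tris/NaCl/DTT buffer, pH 7.5 / Reagent: SCFSkp2-Nedd8OG substrate at 10 nM final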
HNF4A DNA FP: change in binding of human HNF4A to DNA, primary screen, biochemical, fluorescence polarization, FITC-DNA; Hepatocyte nuclear factor 4-alpha (Homo sapiens), P41235; 1 h; activity change, % at 10 µM; 0.3% of 360,000 active; in the data active means activity change above about 30%, passing the limit was not always enough
Granule exo inh: LAMP-1 surface exposure blockers, TALL-104 cells – cell-based, flow cytometry, MLPCN library, primary screen; inhibition, % at 10 µM; 0.66% of 360,000 active; AID 651702, 2012; TALL-104 LAMP-1 surface exposure; cells stimulated with thapsigargin and PMA;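 active means inhibition above about 55%, limit read from the data; inconclusive means no clear call, values can overlap the other calls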
Myeloid diff 2: induction of myeloid progenitor differentiation, primary screen, cell-based, flow cytometry, MLPCN library; ER-HoxA9 myeloid progenitors, lysozyme-GFP differentiation; calls only at 10 µM; 1% of 360,000 active; AID 624256, 2012;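 active means normalized GFP-positive differentiation at or above the plate's own cutoff, the solvent-only control mean plus 3 SD; inconclusive means no clear call, values can overlap the other calls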;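 further: cells exposed to compound for four days before flow analysis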
Large screens that a line does not name were inactive. Shown are actives, neighbours in structure and some others; about 2.2% of the full set was active somewhere.

NNc1nc2c(-c3ccc(F)cc3)nnn2c2ccccc12	Myeloid diff 2 active
CCOC(=O)/C(C#N)=C\c1ccc(O)c(OC)c1	none
CCCNC(=O)N1C[C@H](O)COC[C@@H]2O[C@@H](CC(=O)NCCCN3CCOCC3)CC[C@H]21	none
CC1=NOC(=O)/C1=C\c1ccc(-c2ccc(Cl)cc2Cl)o1	Granule exo inh 96.2
O=C1CCCC2=C1C(c1ccc(O)c(O)c1)Nc1ccc3ccccc3c12 (centres undefined)	none
CC1CCC/C(=C\Nc2ccc(O)cc2)C1=O (centres undefined)	Myeloid diff 2 active
COCCOC(=O)c1[nH]c2c(c1C)C(=O)C(C(=O)OC)C(C)C2 (centres undefined)	none
COc1ccc(NC(=O)CCNS(=O)(=O)c2ccc3c(c2)c(=O)n(C)c(=O)n3C)c(OC)c1	Myeloid diff 2 active
O=c1[nH]c2ccccc2nc1/C=C/c1ccc(F)cc1	HNF4A DNA FP 44.1, Myeloid diff 2 active
CCC(C)[C@H](NC(=O)N1CCn2c1nc1ccccc12)C(=O)NCCc1ccc(OC)c(OC)c1 (some centres undefined)	none
Cc1ccc(N(C(=O)CNC(=O)c2ccco2)C(C(=O)NCC2CCCO2)c2ccccc2)c(C)c1 (centres undefined)	none
Cn1cnnc1SCC(=O)Nc1ccc2ccccc2c1	none
Cc1cccc(C)c1NC(=O)C1C2C=CC(C2)C1C(=O)O (centres undefined)	none
Cc1cc(C)n(C(C)CC(=O)N2CCc3ccccc32)n1 (centres undefined)	none
COc1cc2c(cc1OC)CN(CC(=O)Nc1ccc(C)c(C)c1)CC2	none
CC(=O)N1N=C(c2ccccc2)CC1c1cn(Cc2ccccc2)c2ccccc12 (centres undefined)	none
O=C(NC1CCCCC1)C(c1ccccc1F)n1c(=O)c(-c2ccco2)nc2ccccc21 (centres undefined)	HNF4A DNA FP 34.4
COCCNC(=S)N1CCN(c2cccc(C)c2C)CC1	none
COc1ccc(N/C=C\C(=O)c2ccc(Br)cc2)cc1OC	CSN deneddyl inh 53
Fc1ccc(-c2csc3ncnc(N4CCN(Cc5ccccc5)CC4)c23)cc1	none
CN(C)S(=O)(=O)c1ccc(C(=O)NNC(=O)C23CC4CC(CC(C4)C2)C3)cc1	none
O=C(CSc1nnc(CNC(=O)c2ccccc2F)o1)NCc1ccco1	CSN deneddyl inh 39.8
O=C1C=C(c2c(O)ccc3ccccc23)c2ccccc2C1=O	Granule exo inh 104, Myeloid diff 2 inconclusive
CCOC(=O)c1c(C)[nH]c(C(=O)COC(=O)/C=C/c2ccc(OC(F)F)cc2)c1C	none
O=C1C=C(Nc2ccc(O)cc2)C(=O)c2ccccc21	Myeloid diff 2 active
CCCCC(=O)N1CCN(c2nc3ccc(OCC)cc3s2)CC1	CSN deneddyl inh 62.5
O=C(CCN1C(=O)/C(=C/c2cccs2)SC1=S)Nc1ccccn1	HNF4A DNA FP 33.3
CCCN1C(=O)/C(=C/c2ccc(N3CCCC3)c(C)c2)NC1=S	Myeloid diff 2 active
COCCN(C(=O)COC(=O)c1cc2c(s1)CCCC2)c1c(N)n(Cc2ccccc2)c(=O)[nH]c1=O	none
C=CCn1c(Cc2ccc(OCC)cc2)nnc1SCC(N)=O	Myeloid diff 2 active
C/C(O)=C\c1nc2ccccc2oc1=O	Myeloid diff 2 active
COc1cccc(-c2nnn(CC(=O)O)n2)c1	none (no result: Myeloid diff 2)
Cc1ccc2cc(CCNC(=O)c3ccc4c(c3)OCO4)c(=O)[nH]c2c1C	HNF4A DNA FP 33.9
O=C(NCc1ccccc1)C(=O)NCC1OCCN1S(=O)(=O)c1ccc([N+](=O)[O-])cc1 (centres undefined)	HNF4A DNA FP 32
N#C/C(=C\c1ccc(OCc2ccccc2)cc1)C(=O)Nc1nc2c(s1)CCN(Cc1ccccc1)C2	none
CC(Nc1nc(-c2ccncc2)nc2ccccc12)c1ccccc1 (centres undefined)	none
N#C/C(=C\c1ccc(N2CCOCC2)o1)c1ccccc1	HNF4A DNA FP 78, Granule exo inh 63 (no result: Myeloid diff 2)
Cc1cc(NC(=O)/C(C#N)=C/c2ccc(-c3ccc(SC(F)F)cc3)o2)n(-c2ccccc2)n1	CSN deneddyl inh 64
Cc1ccc(Cl)cc1NC(=O)CC1NC2CCCCC2NC1=O (centres undefined)	Myeloid diff 2 active
CCOC(=O)[C@@H](NC(=O)CC[C@H]1O[C@@H](n2cc(C)c(=O)[nH]c2=O)C[C@@H]1O)C(C)C	none
O=C1CC(Sc2nnc(-c3ccccc3)o2)C(=O)N1c1ccccc1 (centres undefined)	Granule exo inh 66
CCN1C(=O)/C(=C/c2cccs2)N(C)C1=S	none
N#C/C(=C/c1ccc(-c2ccc(S(N)(=O)=O)cc2)o1)C(=O)Nc1ccccc1	none
COc1ccc(OCC(=O)Nc2ccc(N3CCN(C(=O)c4ccccc4C)CC3)cc2)cc1	Myeloid diff 2 active
O=C(Nc1ccc(C(O)c2ccccc2)cc1)[C@@H]1O[C@H](CO)[C@H](O)[C@H](O)[C@H]1O (some centres undefined)	none
CC1Cc2cc(/C=C3/SC(=S)NC3=O)ccc2O1 (centres undefined)	none
Cc1ccc(NC(=O)C2CCN(S(C)(=O)=O)CC2)c(C)c1	none
CC(C)CCn1nnnc1CN1CCN(C(c2ccccc2)c2ccccc2)CC1	Myeloid diff 2 active
CN(C)CCCN(C(=O)c1ccc2c(c1)CCCC2)c1nc2ccc(Cl)cc2s1	Myeloid diff 2 active
O=C(O)c1ccccc1CSc1nc2ccccc2n1Cc1ccccc1C(=O)O	Myeloid diff 2 active
Cc1ccccc1OCC(=O)NC(=S)Nc1ccccc1N1CCN(S(C)(=O)=O)CC1	none
c1cc(-c2cc3nc(NCC4CC4)ccn3n2)ccc1OCCN1CCOCC1	none
CC(C)(C)N1CC(OC(N)=O)C1	Myeloid diff 2 active
CCCCC(=O)N1CCCC(C(=O)OCC)C1 (centres undefined)	Myeloid diff 2 active
COc1ccc(-c2c(C)nn3c(N4CCOCC4)cc(C)nc23)cc1OC	Myeloid diff 2 active
CC(C)(C)NC(=O)C(c1ccc(C(F)(F)F)cc1)n1c(=O)c(-c2ccco2)nc2ccccc21 (centres undefined)	HNF4A DNA FP 42.4
Cn1nnnc1Sc1ncnc2scc(-c3ccccc3Br)c12	Myeloid diff 2 active
CC12CCC(=O)N1C(C(=O)N1CCN(c3cccc(Cl)c3)CC1)CS2 (centres undefined)	none
O=C(Cn1cnc2ccccc21)Nc1ccc2c(c1)OCCCO2	none
CC(NC(=O)CN1CCN(CC(=O)Nc2ccccc2Cl)CC1)c1ccc(Br)cc1 (centres undefined)	none
Cn1cccc1/C=C1\Cc2ccccc2C1=O	none
CC1CCCCC12NC(=O)N(CC(=O)OCC(=O)c1ccc(OC(F)F)cc1OC(F)F)C2=O (centres undefined)	none
Cc1ccc(C)c(OCCC(=O)OCC(=O)NC2CCCC2)c1	none

Screens as filed in PubChem.
